Experimental data published in ChEMBL document CHEMBL1124512, “Synthesis of 3-deazaneplanocin A, a powerful inhibitor of S-adenosylhomocysteine hydrolase with potent and selective in vitro and in vivo antiviral activities” (1989).
Converted amounts (≈) assume the structure as drawn. “And” between values parts separate entries of the source, which are not always exact repeats. Equal entries are not always repeated.

How the values were obtained:
[1] = system: Vesicular stomatitis virus; assay: (§1) Viral rating activity against vesicular stomatitis viral strain Indiana in L929 cell line; type: functional
Procedure, shortened: (§2)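 Virus rating is a weighted score combining the degree of inhibition of the virus-induced cytopathogenic effect with the degree of cytotoxicity. USAMRIID ratings were multiplied by 3 to convert them to the Ehrlich scale.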

[2] = Ratio of minimum toxic compound concentration to inhibitory dose against vesicular stomatitis viral strain Indiana in L929 cell line; type: functional
Procedure, shortened: (§3)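 Selectivity index is the minimum toxic drug concentration (μg/mL) divided by the ID50 for inhibition of the virus-induced cytopathogenic effect.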

Yellow fever virus [3] = assay: Inhibitory dose against yellow fever viral strain Asibi in vero cell line; type: functional; settings: read-out: ID50 (the source's name)
Yellow fever virus [4] = assay: Viral rating of activity against yellow fever viral strain Asibi in vero cell line; type: functional; procedure, shortened: as §2
[5] = Ratio of minimum toxic compound concentration to inhibitory dose against yellow fever viral strain Asibi in vero cell line; type: functional; procedure, shortened: as §3
Human respirovirus 3 [6] = assay: Inhibitory dose against Parainfluenza type 3 viral strain Huebner C243 in H.Ep-2 cell line; type: functional; settings: Human respirovirus 3, HEp-2; read-out: ID50 (the source's name)
Human respirovirus 3 [7] = assay: Viral rating activity against Parainfluenza type 3 viral strain Huebner C243 in H.Ep-2 cell line; type: functional; procedure, shortened: as §2
[8] = Ratio of minimum toxic compound concentration to inhibitory dose against Parainfluenza type 3 viral strain Huebner C243 in H.Ep-2 cell line; type: functional; procedure, shortened: as §3
Mus musculus [9] = assay: In vivo anti-viral activity against Vaccinia tailpox mice model at dose 300 mg/kg (tested on 20 mice - Experiment 1); type: functional
Vaccinia virus [10] = assay: Inhibitory dose against vaccinia viral strain Lederle CA in vero cell line; type: functional, Orthopoxvirus vaccinia
Vaccinia virus [11] = assay: Viral rating activity against vaccinia viral strain Lederle CA in vero cell line; type: functional, Orthopoxvirus vaccinia; procedure, shortened: as §2
[12] = Ratio of minimum toxic compound concentration to inhibitory dose against vaccinia viral strain Lederle CA in vero cell line; type: functional; procedure, shortened: as §3
Mus musculus [13] = assay: In vivo anti-viral activity against Vaccinia tailpox mice model at dose 300 mg/kg (tested on 20 mice - Experiment 2); type: functional
Mus musculus [14] = assay: In vivo anti-viral activity against Vaccinia tailpox mice model at dose 8 mg/kg (tested on 19 mice - Experiment 2); type: functional
Mus musculus [15] = assay: In vivo anti-viral activity against Vaccinia tailpox mice model at dose 8 mg/kg (tested on 20 mice - Experiment 1); type: functional
Mus musculus [16] = assay: In vivo anti-viral activity against Vaccinia tailpox mice model at dose 4 mg/kg (tested on 20 mice - Experiment 2); type: functional
[17] = system: Vesicular stomatitis virus; assay: as §1; type: functional; procedure, shortened: as §2; remark: listed apart in the source
Yellow fever virus [18] = assay: Viral rating activity against yellow fever viral strain Asibi in vero cell line; type: functional; procedure, shortened: as §2
[19] = system: Vesicular stomatitis virus; assay: Inhibitory dose against vesicular stomatitis viral strain Indiana in L929 cell line; type: functional

| Structure (SMILES) | VR [1] | IC50 (Yellow fever virus [3]) | Selectivity index [5] | IC50 (Human respirovirus 3 [6]) | VR (Human respirovirus 3 [7]) | Selectivity index [8] | VR (Vaccinia virus [11]) | further results |
| --- | --- | --- | --- | --- | --- | --- | --- | --- |
| Nc1nccc2c1ncn2[C@@H]1C[C@H](CO)[C@@H](O)[C@H]1O [3-DEAZAARISTEROMYCIN A] | 3.1 and 3.2 and 3.5 and 3.3 |  |  |  |  |  |  | Selectivity index [2]: 3.6 and 3.8 and 7.2 |
| c1c[se]cn1 [SELENAZOLE] |  | 3.3 µg/mL (≈ 25 µM) | 1 |  |  |  |  | VR (Yellow fever virus [4]): 2.4 |
| NC(=O)c1ncn([C@@H]2O[C@H](CO)[C@@H](O)[C@H]2O)n1 [RIBAVIRIN] |  |  |  | 17.5 µg/mL (≈ 71.7 µM) | 2.5 | 5.7 |  |  |
| Nc1ncnc2c1ncn2[C@@H]1O[C@H](CO)[C@@H](O)[C@@H]1O [VIDARABINE] |  |  |  |  |  |  | 3.7 and 4.2 and 3.6 | Protection (Mus musculus [9]): 56%; ID50 (Vaccinia virus [10]): 1 µg/mL and 1.8 µg/mL; IC50 (Vaccinia virus [10]; Orthopoxvirus vaccinia, Vero, read-out: ID50 (the source's name)): 2 µg/mL (≈ 7.48 µM); Selectivity index [12]: 16.3 and 32.2 and 17.9; Protection (Mus musculus [13]): 88% |
| Nc1nccc2c1ncn2C1C=C(CO)C(O)C1O (stereo not drawn) [3-DEAZANEPLANOCIN A] | 4.7 | 1 µg/mL (≈ 3.81 µM) | 0.3 | 0.05 µg/mL (≈ 0.191 µM) | 3.6 | 2 | 3.1 and 5.4 and 4.5 | Protection (Mus musculus [14]): 84%; Protection (Mus musculus [15]): 74%; Protection (Mus musculus [16]): 82%; VR [17]: 3.6 and 4.2; VR (Yellow fever virus [18]): 2.9; ID50 [19]: 0.07 µg/mL and 0.2 µg/mL; IC50 ([19]; read-out: ID50 (the source's name)): 0.3 µg/mL (≈ 1.14 µM) |
